Columns and labels:
[1] = Partition coefficient in octanol to water system; assay type: physicochemical
[2] = Second order rate constant determined for the reaction of compound with GSH in phosphate buffer at a pH of 7.5
In short: (§1)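 Test compound and GSH reacted in phosphate buffer at 37 °C, pH 7.5 for lines 2 and 3 and pH 8.5 for line 4. Aliquots were taken at set times and quenched into phosphate buffer containing 0.2 mM Ellman's reagent (DTNB). Unreacted GSH was measured by UV absorbance at 412 nm. Second-order rate constant k₂ for nucleophilic GSH addition is given in mM⁻¹ h⁻¹.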

[3] = Second order rate constant was determined for the reaction of compound with GSH in phosphate buffer at a pH of 8.5; in short: as §1
[4] = Second order rate constant was determined for the reaction of compound with GSH in phosphate buffer at a pH of 7.5; in short: as §1

With CC(=O)OC(CC#CCS(=O)(=O)c1ccc([N+](=O)[O-])cc1)Cn1ccnc1[N+](=O)[O-] (stereo not given) the Po/w [1] was 15, the k2 [2] was 3 m M-1 hr-1 and the k2 [3] was 17 m M-1 hr-1.

With CC(=O)OC(CC#CCSc1ccc([N+](=O)[O-])cc1)Cn1ccnc1[N+](=O)[O-] (stereo not given) the k2 [3] was 0.8 m M-1 hr-1.

With O=C(O)CCC(=O)OC(CC#CCS(=O)(=O)c1ccc([N+](=O)[O-])cc1)Cn1ccnc1[N+](=O)[O-] (stereo not given) the Po/w [1] was 2.2, the k2 [4] was 1.1 m M-1 hr-1 and the k2 [3] was 8.6 m M-1 hr-1.

In the case of CC(=O)OC(CC#CCS(=O)(=O)c1ccccc1)Cn1ccnc1[N+](=O)[O-] (stereo not given), the Po/w [1] is reported as 22.2, the k2 [4] is reported as 0.2 m M-1 hr-1 and the k2 [3] is reported as 0.7 m M-1 hr-1.

From ChEMBL document CHEMBL1146746, “Propargylic sulfones possessing a 2-nitroimidazole function: novel hypoxic-cell radiosensitizers with intracellular non-protein thiol depletion ability” (Bioorg Med Chem Lett, 2004)
